Test results taken from article PMC9072748 (RSC Advances, 2019).
Like-named read-outs stand apart in the source and are kept apart here.

Legend:
[1] = tested on: CT-DNA; assay: Viscosity measurements of CT-DNA; details: 5.0 mM Tris–HCl buffer, pH 7.2; 1.0–6.0 mM
In short: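 Sonicated CT-DNA held at constant concentration (5.0 mM) with added test compound, EtBr as reference. After 15 min equilibration, flow time measured in triplicate with a stopwatch. η = (t − t0)/t0, with t0 the flow time of buffer alone. Results plotted as (η/η0)^1/3 versus binding ratio.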

[2] = tested on: HepG2 cells; assay: MTT cytotoxicity assay on HepG2 cells; assay type: cell-based, human; details: 24 h incubation
In short: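 HepG2 grown in DMEM with 10% FBS and penicillin/streptomycin (100 μg mL−1 each) at 37 °C, 5% CO2. Seeded at 1 × 10^4 cells/mL, 24 h, then exposed to test compound at 10–50 μM (10 μM steps) for 24 h. MTT (5 mg mL−1 in PBS) added for 2–4 h; formazan dissolved in DMSO; read at 560 nm against 1% DMSO control. IC50 from nonlinear regression of % viability versus concentration.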

[3] = molecular target: BSA (Bos taurus, UniProt P02769); assay: BSA tryptophan fluorescence quenching titration; assay type: binding, Bovine; details: for number of binding sites, n / binding constant K F × 10^−5: Scatchard equation; for binding constant K F × 10^−5: head: KF × 10^−5; for Stern–Volmer quenching constant K sv × 10^−5: Tris–HCl/50 mM NaCl pH 7.2, head: Ksv × 10^−5; for bimolecular quenching rate constant k q × 10^−10: head: kq × 10^−10
In short: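 BSA stock (10.4 μM) made in 5.0 mM Tris–HCl/50 mM NaCl, pH 7.2, with concentration set from A278 (ε 4.4 × 10^4 M−1 cm−1). Equilibrated buffered BSA with test compound at 0–130 μM at room temperature. Excitation 278 nm; tryptophan emission read over 250–450 nm. Ksv taken from the slope of Io/I versus [Q].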

[4] = tested on: CT-DNA; assay: Fluorescence EtBr exchange titration on CT-DNA; assay type: binding; details: for Stern–Volmer quenching constant K sv × 10^−3: Tris–HCl buffer pH 7.2, head: Ksv × 10^−3; for bimolecular quenching rate constant k q × 10^−13: τ0 = 23 ns, head: kq × 10^−13
In short: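 CT-DNA (10 μM) premixed with EtBr (10 μM) in 5.0 mM Tris–HCl/50 mM NaCl, pH 7.2, then held 4 h at 4 °C. Titrated with incremental aliquots of 5.0 mM test-compound stock in 50% DMSO. Excitation 500 nm; emission decrease recorded over 520–700 nm. Filter-effect corrections applied. DNA concentration set from A260 (ε ≈ 6600 M−1 cm−1).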

[5] = tested on: HepG2 cells; details: cited from earlier work

Sequence of BSA (P02769 25-607): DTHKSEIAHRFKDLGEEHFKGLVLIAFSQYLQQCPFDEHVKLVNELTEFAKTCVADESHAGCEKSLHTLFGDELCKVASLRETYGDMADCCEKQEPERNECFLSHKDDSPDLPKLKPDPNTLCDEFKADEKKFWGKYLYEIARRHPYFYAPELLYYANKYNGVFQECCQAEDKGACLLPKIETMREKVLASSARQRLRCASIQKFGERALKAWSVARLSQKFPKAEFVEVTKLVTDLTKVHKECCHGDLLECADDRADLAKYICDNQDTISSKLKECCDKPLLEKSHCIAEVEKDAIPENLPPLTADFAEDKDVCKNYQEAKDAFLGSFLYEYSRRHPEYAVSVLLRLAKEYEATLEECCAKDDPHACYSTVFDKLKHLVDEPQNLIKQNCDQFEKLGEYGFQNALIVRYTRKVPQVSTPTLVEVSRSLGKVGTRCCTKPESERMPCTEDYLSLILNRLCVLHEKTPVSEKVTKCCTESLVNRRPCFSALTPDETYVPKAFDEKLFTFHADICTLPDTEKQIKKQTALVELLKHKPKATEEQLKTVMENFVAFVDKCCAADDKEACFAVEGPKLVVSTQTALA

Row | Structure (SMILES) | relative viscosity of CT-DNA solutions with increasing concentration [1] | IC50 [2] [µM] | number of binding sites, n [3] | binding constant K F × 10^−5 [3] [M^−1] | Stern–Volmer quenching constant K sv × 10^−5 [3] [M^−1] | bimolecular quenching rate constant k q × 10^−10 [3] [M^−1 s^−1] | Stern–Volmer quenching constant K sv × 10^−3 [4] [M^−1] | bimolecular quenching rate constant k q × 10^−13 [4] [M^−1 s^−1] | IC50 [5] [µM]
1 | CC[n+]1c(-c2ccccc2)c2cc(N)ccc2c2ccc(N)cc21.[Br-] [EtBr, 3,8-diamino-5-ethyl-6-phenylphenanthridinium bromide] | increased dramatically | – | – | – | – | – | – | – | –
2 | [Cl][Pt][Cl].c1ccc(-c2nc3cc4ccccc4cc3nc2-c2ccccn2)nc1 [bbqPtCl2] | – | 17.4 ± 2 | 1.01 ± 0.05 | 5.34 ± 0.10 | 4.78 ± 0.19 | 9.61 ± 0.5 | 5.49 ± 0.07 | 2.52 ± 0.22 | –
3 | [Cl][Pt][Cl].c1ccc(-c2nc3ccccc3nc2-c2ccccn2)nc1 [bpqPtCl2] | – | 15.7 ± 1.6 | 0.98 ± 0.03 | 1.93 ± 0.02 | 2.47 ± 0.03 | 4.97 ± 0.2 | 2.43 ± 0.02 | 1.06 ± 0.10 | –
4 | N.N.[Cl][Pt][Cl] [cisplatin] | – | – | – | – | – | – | – | – | 17.9 ± 2.1
5 | Cc1cc2nc(-c3ccccn3)c(-c3ccccn3)nc2cc1C.[Cl][Pt][Cl] [dmbpqPtCl2] | – | 14.9 ± 1.4 | 0.98 ± 0.03 | 2.97 ± 0.07 | 3.47 ± 0.11 | 6.98 ± 0.3 | 3.26 ± 0.05 | 1.47 ± 0.16 | –
